Measured values: ChEMBL document CHEMBL2069235, “Synthesis and biological evaluation of tyrosine modified analogues of the α4β7 integrin inhibitor biotin-R₈ERY” (Bioorg Med Chem, 2012)
Activity calls are given as the source filed them. No cut-off for these calls is given here. *1 amine or outer side, *2 acyl side, *3 side chain or, on linkers, in order; H or OH if unused. Where a SMILES comes first, the peptide text is derived from it. [ ]: non-standard residue; d: D form. The star is where a group is joined. X2 = CCc1ccc(-c2ccc(C[C@H](N[*:1])C(=O)[*:2])cc2)cc1; Biotin = O=C1N[C@H]2[C@H](CS[C@H]2CCCCC(=O)*)N1; X1 = O=C([C@H](Cc1ccc(C2CCCCC2)cc1)N[*:1])[*:2]; Bip = N[C@@H](Cc1ccc(-c2ccccc2)cc1)C(=O)O

What was measured:
Type in all cases: cell-based
Integrin alpha-4/beta-7 = biological target: T1, Integrin alpha-4/beta-7 (Mus musculus, UniProt P26011+Q00651); test: Inhibition of alpha4beta7 assessed as inhibition of Mn(2+)-activated adhesion of mouse TK-1 T cells to mouse MAdCAM-1 incubated for 1 hr by cell adhesion assay
T1 sequence (Q00651 whole entry): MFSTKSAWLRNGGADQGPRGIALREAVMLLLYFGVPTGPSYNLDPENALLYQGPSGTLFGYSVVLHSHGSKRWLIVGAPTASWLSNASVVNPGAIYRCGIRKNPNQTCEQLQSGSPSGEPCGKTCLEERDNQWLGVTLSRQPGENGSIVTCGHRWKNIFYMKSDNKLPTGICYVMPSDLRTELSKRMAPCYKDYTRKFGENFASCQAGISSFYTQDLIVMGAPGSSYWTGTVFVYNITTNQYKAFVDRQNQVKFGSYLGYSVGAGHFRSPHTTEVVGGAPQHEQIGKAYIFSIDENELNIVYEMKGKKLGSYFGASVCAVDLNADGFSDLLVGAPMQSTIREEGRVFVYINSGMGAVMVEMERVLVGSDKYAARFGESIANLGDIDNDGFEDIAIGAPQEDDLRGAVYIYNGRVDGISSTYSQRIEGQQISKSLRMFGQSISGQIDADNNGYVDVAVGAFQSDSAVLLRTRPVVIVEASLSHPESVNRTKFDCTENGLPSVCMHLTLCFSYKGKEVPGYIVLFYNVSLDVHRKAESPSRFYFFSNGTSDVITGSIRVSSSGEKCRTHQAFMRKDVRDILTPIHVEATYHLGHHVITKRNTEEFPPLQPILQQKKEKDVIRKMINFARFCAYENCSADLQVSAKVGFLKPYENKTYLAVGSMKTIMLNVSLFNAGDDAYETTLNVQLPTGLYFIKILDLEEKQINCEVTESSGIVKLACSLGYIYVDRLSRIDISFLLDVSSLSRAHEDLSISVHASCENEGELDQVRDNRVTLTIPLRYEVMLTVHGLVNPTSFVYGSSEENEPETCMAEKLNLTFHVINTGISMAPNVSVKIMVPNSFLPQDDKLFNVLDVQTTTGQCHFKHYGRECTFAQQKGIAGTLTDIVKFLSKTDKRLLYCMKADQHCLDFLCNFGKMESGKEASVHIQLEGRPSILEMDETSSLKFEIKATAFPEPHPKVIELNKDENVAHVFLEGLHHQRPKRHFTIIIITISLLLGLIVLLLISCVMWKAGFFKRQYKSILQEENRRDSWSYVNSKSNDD
T1 sequence (P26011 whole entry): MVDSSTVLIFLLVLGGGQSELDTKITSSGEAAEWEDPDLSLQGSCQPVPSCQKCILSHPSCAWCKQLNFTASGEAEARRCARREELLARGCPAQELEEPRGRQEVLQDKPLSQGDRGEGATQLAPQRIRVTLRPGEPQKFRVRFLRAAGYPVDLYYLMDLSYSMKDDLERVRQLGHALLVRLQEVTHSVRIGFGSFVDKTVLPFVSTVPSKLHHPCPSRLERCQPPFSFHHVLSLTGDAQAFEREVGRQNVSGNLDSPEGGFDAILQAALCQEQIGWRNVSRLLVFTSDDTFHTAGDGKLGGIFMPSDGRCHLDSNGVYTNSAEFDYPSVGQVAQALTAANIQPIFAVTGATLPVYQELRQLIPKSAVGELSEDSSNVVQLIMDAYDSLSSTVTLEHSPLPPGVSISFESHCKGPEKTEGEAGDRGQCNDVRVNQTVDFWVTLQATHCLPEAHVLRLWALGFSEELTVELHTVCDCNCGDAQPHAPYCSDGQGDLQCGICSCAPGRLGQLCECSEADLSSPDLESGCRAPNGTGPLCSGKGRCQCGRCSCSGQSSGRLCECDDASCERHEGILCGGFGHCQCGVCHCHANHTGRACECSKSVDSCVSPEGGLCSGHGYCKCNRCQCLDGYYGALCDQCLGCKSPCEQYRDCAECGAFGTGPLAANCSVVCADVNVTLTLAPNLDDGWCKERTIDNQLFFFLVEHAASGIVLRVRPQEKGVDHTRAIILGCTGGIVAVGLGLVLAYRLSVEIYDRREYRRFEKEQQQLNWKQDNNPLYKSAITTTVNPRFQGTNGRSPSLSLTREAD
How it was run: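 TK-1 cells (mouse AKR/Cum CD8+ α4β7+/α4β1− T lymphoma), cultured at 37 °C in RPMI 1640 with 10% FCS and 0.05 mM β-mercaptoethanol. HBSS/10 mM Hepes buffer; cells preincubated with peptide 1 h at room temperature, then activated with MnCl2 to 2 mM. Added at 10⁶ cells/well to glass slides coated with mouse MAdCAM-1-Fc (10 µg/ml, 4 °C overnight, FBS-blocked); adhesion 30 min at room temperature.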

[1] = biological target: T2, Integrin alpha-4/beta-7 (Mus musculus) (UniProt Q00651+P26011); test: Inhibition of alpha4beta7 assessed as inhibition of Mn(2+)-activated adhesion of mouse TK-1 T cells to mouse MAdCAM-1 at 25 uM incubated for 1 hr by cell adhesion assay
How it was run: (§1)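 TK-1 cells (mouse AKR/Cum α4β7+/α4β1− CD8 T lymphoma), grown at 37 °C in RPMI 1640 with 10% FCS and 0.05 mM β-mercaptoethanol, were washed and held 1 h at room temperature in HBSS/10 mM Hepes with peptide. They were then activated with 2 mM MnCl₂ and added at 10⁶ cells/well to glass slides coated with mouse MAdCAM-1-Fc (10 μg/ml, FBS-blocked). Adhesion ran 30 min.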

[2] = biological target: T2, Integrin alpha-4/beta-7 (Mus musculus); test: Inhibition of alpha4beta7 assessed as inhibition of Mn(2+)-activated adhesion of mouse TK-1 T cells to mouse MAdCAM-1 at 50 uM incubated for 1 hr by cell adhesion assay; how it was run: as §1
[3] = biological target: T2, Integrin alpha-4/beta-7 (Mus musculus); test: Inhibition of alpha4beta7 assessed as inhibition of Mn(2+)-activated adhesion of mouse TK-1 T cells to mouse MAdCAM-1 at 100 uM incubated for 1 hr by cell adhesion assay; how it was run: as §1
[4] = biological target: T2, Integrin alpha-4/beta-7 (Mus musculus); test: Inhibition of alpha4beta7 assessed as inhibition of Mn(2+)-activated adhesion of mouse TK-1 T cells to mouse MAdCAM-1 at <5 to 10 uM incubated for 1 hr by cell adhesion assay; how it was run: as §1

`N=C(N)NCCC[C@H](NC(=O)CCCC[C@@H]1SC[C@@H]2NC(=O)N[C@@H]21)C(=O)N[C@@H](CCCNC(=N)N)C(=O)N[C@@H](CCCNC(=N)N)C(=O)N[C@@H](CCCNC(=N)N)C(=O)N[C@@H](CCCNC(=N)N)C(=O)N[C@@H](CCCNC(=N)N)C(=O)N[C@@H](CCCNC(=N)N)C(=O)N[C@@H](CCCNC(=N)N)C(=O)N[C@@H](CCC(=O)O)C(=O)N[C@@H](CCCNC(=N)N)C(=O)N[C@@H](Cc1ccc(-c2ccccc2)cc1)C(=O)O` (Biotin-RRRRRRRRER[Bip]-OH) was tested, and the IC50 (Integrin alpha-4/beta-7) was 7.3 µM, the inhibition [1] was “Active” and the inhibition [2] was 80.2%. The inhibition [3] was 91.3% and the inhibition [4] was “Active”.

`N=C(N)NCCC[C@H](NC(=O)[C@H](CCCNC(=N)N)NC(=O)[C@H](CCCNC(=N)N)NC(=O)[C@H](CCCNC(=N)N)NC(=O)[C@H](CCCNC(=N)N)NC(=O)[C@H](CCCN=C(N)N)NC(=O)[C@H](CCCN=C(N)N)NC(=O)[C@H](CCCN=C(N)N)NC(=O)CCCC[C@@H]1SC[C@@H]2NC(=O)N[C@@H]21)C(=O)N[C@@H](CCC(=O)O)C(=O)N[C@@H](CCCN=C(N)N)C(=O)N[C@@H](Cc1ccc(C2CCCCC2)cc1)C(=O)O` (Biotin-RRRRRRRRER[X1]-OH) gave an IC50 (Integrin alpha-4/beta-7) of 19 µM.

`CCc1ccc(-c2ccc(C[C@H](NC(=O)[C@H](CCCNC(=N)N)NC(=O)[C@H](CCC(=O)O)NC(=O)[C@H](CCCNC(=N)N)NC(=O)[C@H](CCCNC(=N)N)NC(=O)[C@H](CCCNC(=N)N)NC(=O)[C@H](CCCNC(=N)N)NC(=O)[C@H](CCCNC(=N)N)NC(=O)[C@H](CCCNC(=N)N)NC(=O)[C@H](CCCNC(=N)N)NC(=O)[C@H](CCCNC(=N)N)NC(=O)CCCC[C@@H]3SC[C@@H]4NC(=O)N[C@@H]43)C(=O)O)cc2)cc1` (Biotin-RRRRRRRRER[X2]-OH) was tested, and the IC50 (Integrin alpha-4/beta-7) was 14.3 µM, the inhibition [1] was “Active” and the inhibition [2] was 58%. For the same compound, the inhibition [3] was 74.2% and the inhibition [4] was “Active”.
